Active and inactive are the calls of the source. The calls are words filed in the database; no cut-off is given here.
What was measured:
Cryptococcus neoformans [1] = assay: Antifungal activity against Cryptococcus neoformans 28JF assessed as reduction in cell viability at 3.9 uM after 6 to 72 hrs by MTT assay; type: functional
[2] = test system: Cryptococcus gattii species complex; assay: Ratio of compound MIC for Cryptococcus gattii 23/10993 in presence of amphotericin B to compound MIC for Cryptococcus gattii 23/10993 in absence of amphotericin B by checkerboard microtiter test; type: functional, Cryptococcus bacillisporus
Outline: (§1)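 Checkerboard microdilution: eight two-fold dilutions of test compound (0.11 to 15.6 µM) crossed with amphotericin B (0.025 to 3.9 µM, in DMSO) or fluconazole (0.48 to 62.5 µM, in water). Inoculum per CLSI M27-A3 in RPMI-MOPS pH 7.0, 1-5 x10^3 cells/mL. Growth 48 to 72 h. Effective MIC is the combination concentration giving complete inhibition. FICs derived from MICs in combination versus alone.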

Cryptococcus neoformans [3] = assay: Antifungal activity against Cryptococcus neoformans 27JF assessed as reduction in cell viability at 3.9 uM after 6 to 72 hrs by MTT assay; type: functional
[4] = test system: Cryptococcus gattii species complex; assay: Antifungal activity against Cryptococcus gattii LMM818 assessed as reduction in cell viability at 3.9 uM after 6 to 72 hrs by MTT assay; type: functional, Cryptococcus bacillisporus
[5] = test system: Cryptococcus gattii species complex; assay: Antifungal activity against Cryptococcus gattii 1913ER assessed as reduction in cell viability at 3.9 uM after 6 to 72 hrs by MTT assay; type: functional, Cryptococcus bacillisporus
[6] = test system: Cryptococcus gattii species complex; assay: Ratio of compound MIC for Cryptococcus gattii 1913ER in presence of amphotericin B to compound MIC for Cryptococcus gattii 1913ER in absence of amphotericin B by checkerboard microtiter test; type: functional, Cryptococcus bacillisporus; outline: as §1
[7] = test system: Cryptococcus gattii species complex; assay: Ratio of compound MIC for Cryptococcus gattii 547/OTTI-97-PI-10 in presence of fluconazole to compound MIC for Cryptococcus gattii 547/OTTI-97-PI-10 in absence of fluconazole by checkerboard microtiter test; type: functional, Cryptococcus bacillisporus; outline: as §1
Cryptococcus neoformans [8] = assay: Ratio of compound MIC for Cryptococcus neoformans CN31 in presence of fluconazole to compound MIC for Cryptococcus neoformans CN31 in absence of fluconazole by checkerboard microtiter test; type: functional; outline: as §1
[9] = test system: Cryptococcus gattii species complex; assay: Ratio of compound MIC for Cryptococcus gattii 196L/03 in presence of amphotericin B to compound MIC for Cryptococcus gattii 196L/03 in absence of amphotericin B by checkerboard microtiter test; type: functional, Cryptococcus bacillisporus; outline: as §1
Cryptococcus neoformans [10] = assay: Ratio of compound MIC for Cryptococcus neoformans ATCC 62066 in presence of fluconazole to compound MIC for Cryptococcus neoformans ATCC 62066 in absence of fluconazole by checkerboard microtiter test; type: functional; outline: as §1
Cryptococcus neoformans [11] = assay: Ratio of compound MIC for Cryptococcus neoformans LMM820 in presence of amphotericin B to compound MIC for Cryptococcus neoformans LMM820 in absence of amphotericin B by checkerboard microtiter test; type: functional; outline: as §1
[12] = test system: Cryptococcus gattii species complex; assay: Ratio of compound MIC for Cryptococcus gattii ICB181 in presence of amphotericin B to compound MIC for Cryptococcus gattii ICB181 in absence of amphotericin B by checkerboard microtiter test; type: functional, Cryptococcus bacillisporus; outline: as §1
[13] = test system: Cryptococcus gattii species complex; assay: Ratio of compound MIC for Cryptococcus gattii ICB181 in presence of fluconazole to compound MIC for Cryptococcus gattii ICB181 in absence of fluconazole by checkerboard microtiter test; type: functional, Cryptococcus bacillisporus; outline: as §1
Cryptococcus gattii = assay: Ratio of compound MIC for Cryptococcus gattii ATCC 24065 in presence of fluconazole to compound MIC for Cryptococcus gattii ATCC 24065 in absence of fluconazole by checkerboard microtiter test
Cryptococcus neoformans [14] = assay: Ratio of compound MIC for Cryptococcus neoformans WP in presence of amphotericin B to compound MIC for Cryptococcus neoformans WP in absence of amphotericin B by checkerboard microtiter test; type: functional; outline: as §1
[15] = test system: Cryptococcus gattii species complex; assay: Antifungal activity against Cryptococcus gattii L27/01 assessed as reduction in cell viability at 3.9 uM after 6 to 72 hrs by MTT assay; type: functional, Cryptococcus bacillisporus
[16] = test system: Cryptococcus gattii species complex; assay: Ratio of compound MIC for Cryptococcus gattii L27/01 in presence of amphotericin B to compound MIC for Cryptococcus gattii L27/01 in absence of amphotericin B by checkerboard microtiter test; type: functional, Cryptococcus bacillisporus; outline: as §1
Cryptococcus neoformans [17] = assay: Ratio of compound MIC for Cryptococcus neoformans ATCC 28957 in presence of fluconazole to compound MIC for Cryptococcus neoformans ATCC 28957 in absence of fluconazole by checkerboard microtiter test; type: functional; outline: as §1
Cryptococcus neoformans [18] = assay: Ratio of compound MIC for Cryptococcus neoformans WP in presence of fluconazole to compound MIC for Cryptococcus neoformans WP in absence of fluconazole by checkerboard microtiter test; type: functional; outline: as §1
Cryptococcus neoformans [19] = assay: Antifungal activity against Cryptococcus neoformans 5396 assessed as reduction in cell viability at 3.9 uM after 6 to 72 hrs by MTT assay; type: functional
[20] = test system: Cryptococcus gattii species complex; assay: Ratio of compound MIC for Cryptococcus gattii 547/OTTI-97-PI-10 in presence of amphotericin B to compound MIC for Cryptococcus gattii 547/OTTI-97-PI-10 in absence of amphotericin B by checkerboard microtiter test; type: functional, Cryptococcus bacillisporus; outline: as §1
Cryptococcus neoformans [21] = assay: Ratio of compound MIC for Cryptococcus neoformans F10 in presence of amphotericin B to compound MIC for Cryptococcus neoformans F10 in absence of amphotericin B by checkerboard microtiter test; type: functional; outline: as §1
[22] = test system: Cryptococcus gattii species complex; assay: Ratio of compound MIC for Cryptococcus gattii 23/10993 in presence of fluconazole to compound MIC for Cryptococcus gattii 23/10993 in absence of fluconazole by checkerboard microtiter test; type: functional, Cryptococcus bacillisporus; outline: as §1
[23] = test system: Cryptococcus gattii species complex; assay: Antifungal activity against Cryptococcus gattii LMM818 assessed as reduction in cell viability at 1.9 uM after 6 to 72 hrs by MTT assay; type: functional, Cryptococcus bacillisporus
[24] = test system: Cryptococcus gattii species complex; assay: Antifungal activity against Cryptococcus gattii L28/02 assessed as reduction in cell viability at 1.9 uM after 6 to 72 hrs by MTT assay; type: functional, Cryptococcus bacillisporus
[25] = test system: Cryptococcus gattii species complex; assay: Antifungal activity against Cryptococcus gattii ICB181 assessed as reduction in cell viability at 1.9 uM after 6 to 72 hrs by MTT assay; type: functional, Cryptococcus bacillisporus
[26] = test system: Cryptococcus gattii species complex; assay: Antifungal activity against Cryptococcus gattii 23/10993 assessed as reduction in cell viability at 1.9 uM after 6 to 72 hrs by MTT assay; type: functional, Cryptococcus bacillisporus
[27] = test system: Cryptococcus gattii species complex; assay: Antifungal activity against Cryptococcus gattii 547/OTTI-97-PI-10 assessed as reduction in cell viability at 1.9 uM after 6 to 72 hrs by MTT assay; type: functional, Cryptococcus bacillisporus
[28] = test system: Cryptococcus bacillisporus; assay: Antifungal activity against Cryptococcus gattii ATCC 32608 assessed as reduction in cell viability after at 1.9 uM 6 to 72 hrs by MTT assay; type: functional
[29] = test system: Cryptococcus gattii species complex; assay: Antifungal activity against Cryptococcus gattii 135L/03 assessed as reduction in cell viability at 1.9 uM after 6 to 72 hrs by MTT assay; type: functional, Cryptococcus bacillisporus
[30] = test system: Cryptococcus gattii species complex; assay: Antifungal activity against Cryptococcus gattii L27/01 assessed as reduction in ergosterol content at MIC after 24 hrs by spectrophotometric analysis; type: functional, organism-based; conditions: Cryptococcus bacillisporus
Outline: (§2)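 Pellet washed and weighed, then saponified in 25% ethanolic KOH at 85°C for 1 h. Extracted with water and n-heptane, read at 282 and 230 nm. Ergosterol taken from a standard curve and expressed as % of growth control.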

[31] = test system: Cryptococcus gattii species complex; assay: Antifungal activity against Cryptococcus gattii 196L/03 assessed as reduction in ergosterol content at MIC after 24 hrs by spectrophotometric analysis; type: functional, organism-based; conditions: Cryptococcus bacillisporus; outline: as §2

Compound | Activity (Cryptococcus neoformans [1]) [%] | fractional inhibitory concentration index (FICI) [2] | fractional inhibitory concentration index (FICI) [6] | fractional inhibitory concentration index (FICI) [7] | fractional inhibitory concentration index (FICI) (Cryptococcus neoformans [8]) | fractional inhibitory concentration index (FICI) [9] | fractional inhibitory concentration index (FICI) (Cryptococcus neoformans [10]) | fractional inhibitory concentration index (FICI) (Cryptococcus neoformans [11]) | fractional inhibitory concentration index (FICI) [12] | fractional inhibitory concentration index (FICI) [13] | fractional inhibitory concentration index (FICI) (Cryptococcus gattii) | fractional inhibitory concentration index (FICI) (Cryptococcus neoformans [14]) | fractional inhibitory concentration index (FICI) [16] | fractional inhibitory concentration index (FICI) (Cryptococcus neoformans [17]) | fractional inhibitory concentration index (FICI) (Cryptococcus neoformans [18]) | fractional inhibitory concentration index (FICI) [20] | fractional inhibitory concentration index (FICI) (Cryptococcus neoformans [21]) | fractional inhibitory concentration index (FICI) [22] | Activity [30] | Activity [31] | further results
c1ccc(-c2csc(NN=C3CCCC3)n2)cc1 | 80 | 2.18 | 1.04 | 5.96 | 2.71 | 1.46 | 2.46 | 2.66 | 1.28 | 4.58 | 3.71 | 1.46 | 2.48 | 3.36 | 2.46 | 2.66 | 2.58 | 4.23 |  |  | Activity (Cryptococcus neoformans [3]): 80%; Activity [4]: 80%; Activity [5]: 80%; Activity [15]: 80%; Activity (Cryptococcus neoformans [19]): 80%
C(=N\Nc1nc(-c2ccccc2)cs1)/C1CCCCC1 |  | 2.67 | 1.47 | 4.47 | 3.97 | 3.97 | 2.04 | 4.3 | 4.98 | 2.58 | 1.58 | 2.41 | 1.34 | 4.47 | 2.47 | 4.74 | 2.62 | 1.47 |  |  | Activity [23]: 90%; Activity [24]: 90%; Activity [25]: 90%; Activity [26]: 90%; Activity [27]: 90%; Activity [28]: 90%; Activity [29]: 90%
COc1ccc(-c2csc(N/N=C/C3CCCCC3)n2)cc1 | 80 | 2.36 | 1.75 | 3.46 | 2.58 | 1.58 | 3.58 | 2.78 | 1.73 | 4.46 | 2.43 | 1.46 | 2.66 | 2.51 | 2.21 | 2.58 | 1.46 | 2.46 |  |  | Activity (Cryptococcus neoformans [3]): 80%; Activity [4]: 80%; Activity [5]: 80%; Activity [15]: 80%; Activity (Cryptococcus neoformans [19]): 80%
C[C@@H]1[C@H](O)[C@@H](C)/C=C/C=C/C=C/C=C/C=C/C=C/C=C/[C@H](O[C@@H]2O[C@H](C)[C@@H](O)[C@H](N)[C@@H]2O)C[C@@H]2O[C@](O)(C[C@@H](O)C[C@@H](O)[C@H](O)CC[C@@H](O)C[C@@H](O)CC(=O)O[C@H]1C)C[C@H](O)[C@H]2C(=O)O [AMPHOTERICIN B] |  |  |  |  |  |  |  |  |  |  |  |  |  |  |  |  |  |  | inactive | inactive | 
OC(Cn1cncn1)(Cn1cncn1)c1ccc(F)cc1F [FLUCONAZOLE] |  |  |  |  |  |  |  |  |  |  |  |  |  |  |  |  |  |  | Active | Active | 
COc1ccc(-c2csc(N/N=C(\C)CCO)n2)cc1 |  | 3.51 | 2.78 | 3.31 | 4.38 | 9.38 | 2.3 | 2.58 | 9.55 | 1.99 | 0.88 | 2.78 | 4.61 | 2.28 | 2.32 | 2.98 | 2.47 | 2.28 | inactive | inactive | Activity [23]: 90%; Activity [24]: 90%; Activity [25]: 90%; Activity [26]: 90%; Activity [27]: 90%; Activity [28]: 90%; Activity [29]: 90%
